Experimental data taken from ChEMBL document CHEMBL1134374, “High-throughput permeability pH profile and high-throughput alkane/water log P with artificial membranes” (J Med Chem, 2001).

Key:
[1] = Effective permeability (Pe) across a hexadecane membrane (pH 6.8); assay type: ADME
Method in brief: (§1)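 Passive permeation from donor to acceptor across a polycarbonate filter (3 µm pores, 9–10 µm thick) coated with hexadecane left after hexane evaporation. Donor held 50 µg/mL compound in buffer with 5% DMSO and 100 mM KCl; acceptor held buffer with 5% DMSO. Incubated 5 h at room temperature with light shaking. Acceptor UV absorbance read at 260–290 nm. Wells below 5 kΩ resistance discarded.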

[2] = Highest effective permeability across hexadecane membrane (pH 4-8); assay type: ADME; method in brief: as §1
[3] = % absorbed in human GI-tract; assay type: ADME, organism-based; conditions: in vivo, read-out: % absorbed
[4] = Partition coefficient (logD6.8); assay type: physicochemical; conditions: octanol/water, pH 6.8
[5] = Partition coefficient (logP) (hexadecane); assay type: physicochemical; conditions: hexadecane/water
[6] = Intrinsic permeability of the compound; assay type: ADME
Method in brief: (§2)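 Derived from hexadecane-membrane Pe measured across a pH range, combined with aqueous pKa. Pe is corrected for ionization to give Pul. Pul is then corrected for the unstirred water layer by the Gutknecht–Tosteson relation to give the intrinsic permeability P0.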

[7] = Effective permeability corrected for ionization; assay type: ADME; method in brief: as §2
[8] = Intrinsic permeability measured with HDM assay; assay type: ADME; method in brief: as §2
[9] = Effective permeability measured with HDM assay; assay type: ADME; method in brief: as §1

CC(C)(C)NCC(O)c1cc(O)cc(O)c1 (configuration not stated) [TERBUTALINE]
Log Pe [1]: -4.1 cm s-1
Log Pe [2]: -4.1 cm s-1
Fa [3]: 70%
logD ([4]; read-out: logD): -2

CN(C)CCCN1c2ccccc2Sc2ccc(Cl)cc21 [CHLORPROMAZINE]
logP [5]: 4.7
Log Pe [1]: -3.7 cm s-1
Log Pe [2]: -3.5 cm s-1
Fa [3]: 100%
logD ([4]; read-out: logD): 2.9
Log Po [6]: 1.3
Log Pe,max [7]: -3.6

N=C(N)N/N=C/c1c(Cl)cccc1Cl [GUANABENZ]
logP [5]: -1.6
Log Pe [1]: -5 cm s-1
Log Pe [2]: -4.4 cm s-1
logD ([4]; read-out: logD): 0.9
Log Po [6]: -4.6
Log Pe,max [7]: -4.9

CN/C(=N/CCSCc1nc[nH]c1C)NC#N [CIMETIDINE]
Log Pe [1]: -4 cm s-1
Log Pe [2]: -4 cm s-1
Fa [3]: 95%
logD ([4]; read-out: logD): 0.1

NS(=O)(=O)c1cc2c(cc1Cl)NCNS2(=O)=O [HYDROCHLOROTHIAZIDE]
Log Pe [1]: -4.7 cm s-1
Log Pe [2]: -4.2 cm s-1
Fa [3]: 67%

CCN1CCCC1CNC(=O)c1cc(S(N)(=O)=O)ccc1OC (configuration not stated) [SULPIRIDE]
Log Pe [1]: -4.6 cm s-1
Log Pe [2]: -4.6 cm s-1

NC(N)=Nc1nc(CSCCC(N)=NS(N)(=O)=O)cs1 [FAMOTIDINE]
Log Pe [1]: -4.6 cm s-1
Log Pe [2]: -4.3 cm s-1
Fa [3]: 45%
logD ([4]; read-out: logD): -0.8

C=CCc1ccccc1OCC(O)CNC(C)C (configuration not stated) [ALPRENOLOL]
logP [5]: 1.3
Log Pe [1]: -4 cm s-1
Log Pe [2]: -4 cm s-1
logD ([4]; read-out: logD): 0.3
Log Po [6]: -1.6
Log Pe,max [7]: -3.6

O=C(O)Cc1ccccc1Nc1c(Cl)cccc1Cl [DICLOFENAC]
Log Po [6]: -1.3
Log Pe,max [7]: -3.7

CCCCC(=O)N(Cc1ccc(-c2ccccc2-c2nnn[nH]2)cc1)[C@H](C(=O)O)C(C)C
Fa [3]: 55%
logD ([4]; read-out: logD): -1.6

CN1CCN(C2=Nc3cc(Cl)ccc3Nc3ccccc32)CC1 [CLOZAPINE]
Fa [3]: 100%
logD [4]: 3

CN/C(=C/[N+](=O)[O-])NCCSCc1ccc(CN(C)C)o1 [RANITIDINE]
Log Pe [1]: -4.6 cm s-1
Log Pe [2]: -4.5 cm s-1
Fa [3]: 50%
logD ([4]; read-out: logD): -1.1

CN(Cc1cnc2nc(N)nc(N)c2n1)c1ccc(C(=O)N[C@@H](CCC(=O)O)C(=O)O)cc1 [METHOTREXATE]
Log Pe [1]: -4.7 cm s-1
Log Pe [2]: -4.7 cm s-1
Fa [3]: 20%
logD ([4]; read-out: logD): -3

N=C(N)NC(=O)c1nc(Cl)c(N)nc1N [AMILORIDE]
Log Pe [1]: -4.6 cm s-1
Log Pe [2]: -4.4 cm s-1
Fa [3]: 50%
logD ([4]; read-out: logD): -2.1

CC(C)(C)NC[C@H](O)COc1nsnc1N1CCOCC1 [TIMOLOL]
logP [5]: -1
Log Pe [1]: -4.4 cm s-1
Log Pe [2]: -4.2 cm s-1
Fa [3]: 72%
logD ([4]; read-out: logD): -0.7
Log Po [6]: -3.2
Log Pe,max [7]: -3.6

CC(=O)CC(c1ccccc1)c1c(O)c2ccccc2oc1=O (configuration not stated) [WARFARIN]
logP [5]: 1
Log Pe [1]: -3.8 cm s-1
Log Pe [2]: -3.8 cm s-1
logD ([4]; read-out: logD): 0.6
Log Po [6]: -2.3
Log Pe,max [7]: -3.6

O=C(O)c1cc(/N=N/c2ccc(S(=O)(=O)Nc3ccccn3)cc2)ccc1O [SULFASALAZINE]
Log Pe [1]: -4.9 cm s-1
Log Pe [2]: -4.9 cm s-1
logD ([4]; read-out: logD): -0.7

CC(=O)[C@H]1CC[C@H]2[C@@H]3CCC4=CC(=O)CC[C@]4(C)[C@H]3CC[C@]12C [PROGESTERONE]
Log Pe [1]: -3.8 cm s-1
Log Pe [2]: -3.8 cm s-1
Fa [3]: 91%
logD ([4]; read-out: logD): 4.3

CC(C)Cc1ccc(C(C)C(=O)O)cc1 (configuration not stated) [IBUPROFEN]
logP [5]: 1.95
Log Po [8]: -0.9
Log Pe,max [9]: -3.7
Log Po [6]: -0.9
Log Pe,max [7]: -3.7

Cc1ccccc1N1C(=O)c2cc(S(N)(=O)=O)c(Cl)cc2NC1C (configuration not stated) [METOLAZONE]
Log Pe [1]: -4.6 cm s-1
Log Pe [2]: -4.6 cm s-1
logD ([4]; read-out: logD): 4.1

CC(C)NCC(O)COc1cccc2ccccc12 (configuration not stated) [PROPRANOLOL]
Log Pe [1]: -4.4 cm s-1
Log Pe [2]: -4 cm s-1

NC(=O)N1c2ccccc2C=Cc2ccccc21 [CARBAMAZEPINE]
Log Pe [1]: -3.9 cm s-1
Log Pe [2]: -3.9 cm s-1
logD ([4]; read-out: logD): 2.4

CC(CCc1ccccc1)NCC(O)c1ccc(O)c(C(N)=O)c1 (configuration not stated) [LABETALOL]
Log Pe [1]: -4.2 cm s-1
Log Pe [2]: -3.8 cm s-1
Fa [3]: 90%
logD ([4]; read-out: logD): 0.5

O=C1NC(=O)C(c2ccccc2)(c2ccccc2)N1 [PHENYTOIN]
logP [5]: -0.3
Log Pe [1]: -4 cm s-1
Log Pe [2]: -4 cm s-1
Fa [3]: 90%
logD ([4]; read-out: logD): 2.2
Log Po [6]: -3.6
Log Pe,max [7]: -4.4

C[C@]12CC[C@H]3[C@@H](CCC4=CC(=O)CC[C@@]43C)[C@@H]1CC[C@@H]2O [TESTOSTERONE]
Log Pe [1]: -3.5 cm s-1
Log Pe [2]: -3.5 cm s-1
Fa [3]: 100%
logD ([4]; read-out: logD): 3.9

CC(C(=O)O)c1cccc(C(=O)c2ccccc2)c1 (configuration not stated) [KETOPROFEN]
Log Po [6]: -2.7
Log Pe,max [7]: -3.6

COCCc1ccc(OCC(O)CNC(C)C)cc1 (configuration not stated) [METOPROLOL]
logP [5]: -0.4
Log Pe [1]: -4.2 cm s-1
Log Pe [2]: -4.2 cm s-1
logD ([4]; read-out: logD): -0.8
Log Po [6]: -2.8
Log Pe,max [7]: -3.6

O=C(O)CN(CCN(CC(=O)O)Cc1ccccc1O)Cc1ccccc1O
Log Pe [1]: -5.1 cm s-1
Log Pe [2]: -5.1 cm s-1
Fa [3]: 5%
logD ([4]; read-out: logD): -0.2

Nc1nc2c(ncn2COCCO)c(=O)[nH]1 [ACYCLOVIR]
Log Pe [1]: -4.8 cm s-1
Log Pe [2]: -4.8 cm s-1
logD ([4]; read-out: logD): -2

O=C(O)c1ccccc1O [SALICYLIC ACID]
logP [5]: -1
Log Po [6]: -3.2
Log Pe,max [7]: -3.4

CC(=O)N(O)CCCCCNC(=O)CCC(=O)N(O)CCCCCNC(=O)CCC(=O)N(O)CCCCCN [DEFEROXAMINE]
Log Pe [1]: -5.3 cm s-1
Log Pe [2]: -5.3 cm s-1
Fa [3]: 2%
logD ([4]; read-out: logD): -3

CN1C(C(=O)Nc2ccccn2)=C(O)c2ccccc2S1(=O)=O [PIROXICAM]
Log Pe [1]: -4 cm s-1
Log Pe [2]: -3.3 cm s-1
logD ([4]; read-out: logD): 0.3
